Measured values as given in ChEMBL document CHEMBL1811845, “Modulation of GABAA-receptors by honokiol and derivatives: subtype selectivity and structure-activity relationship” (J Med Chem, 2011).

Tested on: Oocyte
Test: Modulation of GABA alpha1beta2gamma2s receptor expressed in Xenopus laevis oocytes assessed as potentiation of GABA-induced chloride current at holding potential -70 mV by two-microelectrode voltage clamp technique relative to GABA
Format: cell-based
In short: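 Oocytes were injected with α1, β2 and γ2s cRNAs mixed 1:1:10 and stored at 18 °C in ND96 (pH 7.4). GABA was applied at a concentration giving 3–7% of maximal current, determined for each oocyte. Enhancement was taken as (I(GABA+compound)/IGABA) − 1. Concentration–response data were fitted to a Hill equation. Control solutions carried equal DMSO, at most 0.3%.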

## C=CCc1ccc(O)c(-c2ccc(O)c(CC=C)c2)c1 [HONOKIOL]
  Smax: 1320%
